An excerpt weighted towards active compounds, which were near 4.8% of everything screened.
HSF-1 act: increases HSF-1 driven luciferase reporter signal; NIH3T3-HGL HSF-1 luciferase reporter, MG132, 8 h; 100% = twice DMSO control signal; activation, % at 9 µM; actives 1.7% (n = 300,000);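 active means mean replicate activation of at least 50% with a set share of replicates each reaching 50%; inconclusive means only one of those two conditions met; inactive means mean below 50% and too few replicates reaching it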;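 further: 0% = median of the neutral control wells and 100% = twice that signal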
Jurkat NFkB inh: inhibitors of the PMA/ionomycin-induced NF-kB reporter in Jurkat cells. PMA/ionomycin-induced NF-kB luciferase reporter, luminescence. inhibition, % at 4 µM. actives 0.53% (n = 330,000). AID 435003; in the data active means inhibition above about 50%
GPR7 antag: antagonists of human GPR7 (neuropeptides B/W receptor 1). P48145. GPR7-expressing cells, fluorescence antagonist assay. inhibition, % at 4.4 µM. actives 1.1% (n = 290,000). AID 1861; in the data active means inhibition above about 16%, passing the limit was not always enough;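 further: cells stimulated with the agonist NPW; 0% = agonist with vehicle and 100% = vehicle without agonist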
Target sequence (P48145 whole entry, looked up): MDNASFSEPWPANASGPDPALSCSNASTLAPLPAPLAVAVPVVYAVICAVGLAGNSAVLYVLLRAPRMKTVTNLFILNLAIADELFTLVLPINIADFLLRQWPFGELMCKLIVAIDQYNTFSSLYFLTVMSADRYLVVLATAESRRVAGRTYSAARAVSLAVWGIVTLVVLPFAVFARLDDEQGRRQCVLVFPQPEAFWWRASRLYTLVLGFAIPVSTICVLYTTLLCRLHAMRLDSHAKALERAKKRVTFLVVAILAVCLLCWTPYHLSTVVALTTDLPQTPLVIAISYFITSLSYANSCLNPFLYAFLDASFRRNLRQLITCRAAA
HSF1 inh: HSF1 inhibition. AID 2098. actives 0.77% (n = 300,000). activity change, negative = inhibition, % at 7.5 µM (by protocol). NIH3T3-HGL HSE-luciferase, MG132-induced, luminescence 8 h; active compounds read low;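 active means more than half of replicate wells show activity change below -50%, luminescence cut by over half; inconclusive means some wells, but at most half, below -50%; inactive means no replicate well below -50%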;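 further: luciferase reports HSF-1 transcriptional activity via heat shock element; 0% = median of DMSO wells and -100% = zero luminescence signal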
T cruzi repl: blocks replication of Trypanosoma cruzi | inhibition, % (no concentration beside the values) | AID 1885 | actives 1.4% (n = 300,000) | T. cruzi beta-gal in NIH3T3, luminescence, 90 h;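 active means mean inhibition across valid replicates above about 55%, limit read from the data; inconclusive means mean below that limit but half or more replicates reach it; inactive means mean below it, under half of replicates reach it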;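 further: signal also drops with host cell toxicity which is not excluded here; 0% = plate median of DMSO wells and 100% = zero luminescence signal; higher percent means less beta-gal luminescence so fewer parasites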
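System: mouse NIH/3T3 fibroblasts infected with β-gal-expressing T. cruzi Tulahuen C4 / Input: NIH/3T3 cells, 5,000 per well / Buffer or medium: Low-serum DMEM with 2% FBS / Probe or stimulus: 5000 reporter trypomastigotes per well / Schedule: ≥90 h infection period, 3 h prior cell attachment / Measured by: GalScreen luminescence, 60 min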
697 NFkB inh: inhibitors of the PMA/ionomycin-induced NF-kB reporter in 697 B cells. AID 435022. inhibition, % at 4 µM. actives 0.33% (n = 330,000). 697 B-cell NF-kB luciferase reporter, 16 h; in the data active means inhibition above about 35%
Active calls of the source: *; ? = inconclusive; · = not tested or not shown.

SMILES	HSF-1 act	Jurkat NFkB inh	GPR7 antag	HSF1 inh	T cruzi repl	697 NFkB inh
COc1ccc(N)cc1-n1cnnn1	-5	-15	-13	-3	-12	-12
Cc1cccc(Nc2ncccc2C(=O)O)c1C	-67	0	-11	-58*	5	1
CCOC(=O)c1c(-c2ccc(C)cc2)cn2ccccc12	78*	-4	3	33	-2	2
COc1ccc(NC(=O)CN2C(=O)NC(C)(C3CC3)C2=O)cc1S(=O)(=O)N1CCOCC1 (stereo not given)	·	-17	·	·	·	13
Oc1cccnc1Sc1cccc(C(F)(F)F)c1	86*	5	·	39	-8	-7
CCOC(=O)N1CCN(CC(O)COC2CC(C)CC(C)(C)C2)CC1 (stereo not given)	-88	4	-14	-84*	-17	16
COc1ccc2cc3c(N)nn(C(=O)c4ccccc4[N+](=O)[O-])c3nc2c1	-63	17	-1	-53*	14	-31
CCc1ccc(C(=O)COC(=O)CNC(=O)c2cccs2)cc1	-89	1	-5	-86*	-7	3
Cc1nc(SCC(=O)c2ccccc2)c(C#N)c(-c2ccco2)c1C(=O)NCc1ccco1	76*	16	12	52	-10	0
CCOC(=O)C(NS(=O)(=O)c1ccc(Br)cc1)C(C)C (stereo not given)	55*	9	3	24	4	19
CC(C)COc1ccc(-c2cc(C(=O)NN)[nH]n2)cc1	52*	-83	-14	12	-12	-113
O=C(N/N=C/C(Br)=C/c1ccccc1)NC1CCCCC1	58*	-40	-18	46	7	-29
CCCCC(=O)Nc1ccc(C(=O)NCCc2ccc(S(N)(=O)=O)cc2)cc1	-73	-6	-17	-68*	-3	5
CCN(CC)c1ccc(N=Cc2ccccc2[N+](=O)[O-])cc1	1	15	-4	-1	74*	-60
Cc1ccccc1/C(N)=N/OC(=O)c1ccc(F)cc1	58*	-48	-3	27	12	-79
CSC(C1CCCC1)n1nnc2ccccc21 (stereo not given)	-19	2	·	-1	-1	13
COc1ccc2[nH]cc(C(=O)CCl)c2c1	-24	21	-7	-5	61*	-138
COc1cc(C2/C(=C(\O)c3ccc4c(c3)CC(C)O4)C(=O)C(=O)N2CC2CCCO2)cc(OC)c1OC (stereo not given)	-11	7	-6	-2	-2	8
Cc1nnc(N/N=C/c2ccccc2C(F)(F)F)n1N	39	4	-9	34	2	17
COc1cc(CN2CCCC(C(=O)c3ccccc3SC)C2)cc(OC)c1 (stereo not given)	1	3	-2	-3	68*	13
COc1ccc(/C=C/C(=O)NCc2cccnc2)cc1	24	-17	-1	0	4	4
CSc1nsc(SCC(=O)Nc2ccc(NC(C)=O)cc2)n1	15	-22	-5	10	-4	4
O=C(Nc1ccc(Br)cc1Cl)c1ccc2c(=O)n3c(nc2c1)CCC3	55*	-75	·	31	15	-98
CCNC(=S)Nc1cccc(S(=O)(=O)NC2=NCCC2)c1	-6	-14	2	0	-15	3
Cc1ccc(S(=O)(=O)N2CCOCC2)cc1NC(=O)COC(=O)c1cccnc1Cl	54*	13	-17	6	5	12
SMILES	HSF-1 act	Jurkat NFkB inh	GPR7 antag	HSF1 inh	T cruzi repl	697 NFkB inh
CC(C)c1nc(SCC(=O)Nc2ccc([N+](=O)[O-])cc2Br)n[nH]1	20	5	6	16	6	3
CCNc1nc(NCC)n2c(SCC(=O)c3ccc(C(C)C)cc3)nnc2n1	51*	5	-10	-4	24	-6
CN1C(=O)CC(=O)N(C)c2cc(S(=O)(=O)N(C)Cc3ccccc3)ccc21	-6	-12	-4	1	1	23
Cc1ccc2c(c1)c1n[nH]c(=S)nc1n2CCc1ccccc1	28	-46	-5	-3	69*	-62
CN(C)C=Nc1ncc2c3ccccc3n(CCN(C)C)c2c1C#N	-31	-6	-7	-30	26	-15
CC(C)C/C=C1\CCc2c([nH]c3ccccc23)C1=O	59*	-53	-16	51	10	-66
Cc1ccc(NC(=S)NC(=O)c2ccccc2)cc1NC(=S)NC(=O)c1ccccc1	41	·	-7	20	22	·
Cc1[nH]c2ccccc2c1/C=C/c1nc2ccccc2c(=O)n1CCO	0	-3	-7	-1	29	13
C[C@@H]1COC(=O)[C@@H](Cc2ccc(F)cc2)C/C=C\C[C@@H](CC(=O)NCCO)C(=O)N1	·	12	·	·	·	10
O=C(c1cc2c(s1)-c1ccccc1OC2)N1CCN(c2ccccc2)CC1	-70	10	7	-64*	-1	5
Brc1ccc(-c2ccccc2)cc1	·	6	·	·	·	13
COc1ccc(-c2csc(N3C(=O)CNC3=S)n2)cc1	29	·	-3	8	-18	·
CCC1(c2ccccc2)NC(=O)N(CC(=O)Nc2cc(S(=O)(=O)N3CCCCCC3)ccc2OC)C1=O (stereo not given)	9	10	·	5	29	16
O=C(CSc1nnc(NC(=O)C2CC(=O)N(c3ccc(F)cc3)C2)s1)NCc1ccco1 (stereo not given)	7	15	-15	-1	-4	-21
COC(=O)c1sc2ccccc2c1NC(=O)c1ccc(S(=O)(=O)N2CC(C)CC(C)C2)cc1 (stereo not given)	-7	16	0	-12	-5	-1
CC(C)(C)NC(=O)N1CCC(CO)(Cc2ccccc2Cl)CC1	9	4	-3	-1	-2	13
CCOC(=O)c1c(C)[nH]c(N=Nc2cccc(C)c2)c1C	48	-111	-4	29	16	-179
N#CC(C#N)=C1C=CC=CN1/C(=C\c1ccccc1Cl)C(=O)c1ccccc1	·	·	-12	·	·	·
C/C(=N\NS(=O)(=O)c1ccccc1)c1ccc2c(c1)OCO2	-6	-34	8	-3	9	-3
CN1CCN(CC(=O)Nc2nnc(-c3cccs3)s2)CC1	-62	-10	-13	-54*	12	-4
Cc1ccccc1N=C1SC(CC(=O)Nc2ccc3ccccc3c2)C(=O)N1Cc1ccccn1 (stereo not given)	57*	-7	15	19	42	-18
CCCCCCCCN1[C@@H](CC(=O)OCC)c2ccc(C(F)(F)F)cc2S1(=O)=O	-8	-10	·	4	61*	-4
CCOc1ccccc1CN1CCN(Cc2cn(C)nc2-c2ccccc2)CC1CCO (stereo not given)	82*	-5	-4	43	14	6
Fc1c(F)c(F)c(CSc2nc3ccccc3[nH]2)c(F)c1F	56*	-23	-16	33	-1	-9
